Mcl-1 Bim block = inhibitors of Bim-Mcl-1 interaction, human; 190,000 tested, 0.1% active; inhibition, % at 10 µM; Q07820; Bead-based flow cytometry, Bim peptide-Mcl-1 binding; in the data active means inhibition above about 40%;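 further: 0% = no compound tracer wells and 100% = peptide blocker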
Target sequence (Q07820 whole entry, looked up): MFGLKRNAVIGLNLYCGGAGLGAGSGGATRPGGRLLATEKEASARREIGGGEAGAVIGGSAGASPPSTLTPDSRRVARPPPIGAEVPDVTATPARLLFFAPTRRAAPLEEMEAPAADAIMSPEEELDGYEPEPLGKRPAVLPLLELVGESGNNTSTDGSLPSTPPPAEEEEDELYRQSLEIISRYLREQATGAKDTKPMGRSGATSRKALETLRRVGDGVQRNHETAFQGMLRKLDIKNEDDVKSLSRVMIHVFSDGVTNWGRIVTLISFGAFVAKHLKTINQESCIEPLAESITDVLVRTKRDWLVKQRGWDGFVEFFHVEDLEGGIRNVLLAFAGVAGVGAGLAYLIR
RBBP9 inh = inhibitors of human serine hydrolase RBBP9 | O75884 | recombinant RBBP9, FP-Rh probe fluorescence polarization | inhibition, % at 7.94 µM | 220,000 tested, 0.2% active | AID 1515;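 active means inhibition above the campaign mean of all tested compounds plus 3 SD, cut at about 14% in these data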;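 further: plate controls were DMSO wells with RBBP9 for no effect and wells lacking RBBP9 protein for full effect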
Target sequence (O75884 whole entry, looked up): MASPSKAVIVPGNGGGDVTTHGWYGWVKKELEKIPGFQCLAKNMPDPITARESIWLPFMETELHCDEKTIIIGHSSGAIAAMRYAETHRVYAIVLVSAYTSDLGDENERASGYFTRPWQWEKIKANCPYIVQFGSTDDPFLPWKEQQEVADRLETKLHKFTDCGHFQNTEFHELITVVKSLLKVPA
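Test system – recombinant human RBBP9 · Input – RBBP9 2.5 µM in dispensing solution, pre-mixing · Medium – Tris buffer pH 8.0, NaCl, Pluronic · Schedule – preincubation 30 min plus labeling 45 min at 25 °C · Measured by – fluorescence polarization · Measure – % inhibition · Controls – DMSO and no-protein wells · Replicates – one well per compound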
Mcl1-Noxa inh = Mcl-1/Noxa interaction inhibition; AID 1022; inhibition, % at 21.7 µM; Q07820; 220,000 tested, 1.5% active; TR-FRET Mcl-1/Noxa peptide binding, 2 h;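 active means compounds that cut the protein-peptide binding signal by more than 50% relative to plate controls in a single-dose test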;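 further: His-tagged Mcl-1 with rhodamine Noxa BH3 peptide and terbium anti-His antibody; 0% = Mcl-1 plus Noxa peptide wells and 100% = peptide-only wells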
Mcl1 Bid PPI = disrupts binding of human Mcl-1 to Bid peptide; TR-FRET Mcl-1/Bid-Dy647 peptide binding, 1536-well; 220,000 tested, 0.97% active; Q07820; inhibition, % at 21.7 µM; AID 1021;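 active means compounds that cut the binding signal by more than half at the single screening dose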;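 further: His-tagged Mcl-1 with europium anti-His antibody binding Bid BH3 peptide; 0% = Mcl-1 plus peptide wells and 100% = peptide-only wells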
MCL1 BIM primary = disrupts human MCL1 binding to BIM-BH3 peptide | Q07820 | GST-MCL1 / FITC-Bim-BH3 fluorescence polarization | inhibition, % at 10.9 µM | 320,000 tested, 0.68% active | AID 2057;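 active means inhibition above the mean inhibition of all tested compounds plus 3 SD, set per campaign, cut at about 40% in these data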;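 further: 0% = DMSO wells and 100% = unlabeled Bim-BH3 peptide control; higher means more loss of mP so more displacement of Bim peptide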
EBV gp42 block = inhibitors of Epstein-Barr virus glycoprotein 42; Fluorescence polarization binding assay, mP read-out; inhibition, % (tested at 21.74 µM); 220,000 tested, 0.42% active; AID 1085; in the data active means inhibition above about 50%
Bcl-xL conf = Bcl-xL (human) inhibition, MCL1 counter-screen confirmation | shares compounds with MCL1 BIM primary | GST-Bcl-xL / FITC-Bim BH3 peptide FP binding | inhibition, % at 10.9 µM | 1,700 tested, 54% active;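 active means inhibition above a cutoff equal to the mean inhibition of all tested compounds plus 3 SD, cut at about 30% in these data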;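 further: 0% = DMSO wells and 100% = unlabeled Bim BH3 control peptide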
MCL1 BIM confirm = MCL1-BIM-BH3 interaction inhibition, confirmation. shares compounds with MCL1 BIM primary. GST-MCL1 / FITC-Bim-BH3 fluorescence polarization. inhibition, % at 10.9 µM. 1,700 tested, 61% active. AID 2168;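 active means inhibition above the average of all tested compounds plus 3 SD, cut at about 40% in these data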;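 further: 0% = DMSO wells and 100% = unlabeled Bim-BH3 control peptide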
* marks the source's active call; other numbers are inactive results; . = no result shown; + = active, no number. An excerpt weighted towards active compounds, which were near 2.2% of everything screened.

SMILES | Mcl-1 Bim block | RBBP9 inh | Mcl1-Noxa inh | Mcl1 Bid PPI | MCL1 BIM primary | EBV gp42 block | Bcl-xL conf | MCL1 BIM confirm
Cc1ccc(/C=C/C(=O)NCc2ccccn2)o1 | -8.0 | -2.7 | 74.3* | -74.7 | 40.8* | 27.7 | 20.8 | 51.4*
O=C(O)/C=C/C(=O)NCc1ccccn1 | -2.0 | 3.1 | -2.5 | -18.2 | 49.8* | 24.6 | 48.0* | 51.6*
O=C(Nc1cccc2ncccc12)c1cc([N+](=O)[O-])ccc1Cl | . | . | . | . | 2.0 | . | . | .
CCCCn1c(SCC(=O)NCc2ccco2)nc2cc(S(N)(=O)=O)ccc21 | 2.0 | -5.0 | -8.2 | -27.5 | 41.0* | -8.9 | 3.8 | 11.7
Brc1ccc(-c2cn3nc4c(nc3n2)CCCC4)cc1 | -1.0 | -3.1 | 10.8 | 5.6 | 79.5* | -21.6 | 44.9* | 44.5*
O=C(O)C1Nc2ccc(OC(F)(F)F)cc2C2C=CCC12 (configuration not stated) | . | . | . | . | 106.4* | . | 14.6 | 66.9*
COc1cccc(N=Nc2c(=O)[nH]n3c(=O)c4c([nH]c23)CCC4)c1 | 0.0 | -4.3 | 40.5 | -102.4 | 15.4 | -0.4 | . | .
CCOC(=O)c1cnc(-n2[nH]c(C)cc2=O)[nH]c1=O | 1.0 | 2.5 | -9.4 | -164.3 | 74.0* | 8.7 | 5.0 | 81.1*
O=C(N1CCOCC1)N1CCC(n2nnc3cc(F)ccc32)CC1 | 1.0 | -6.9 | 3.9 | -9.5 | 86.8* | 41.7 | 53.7* | 61.9*
COc1ccc(N2CCCC2)c(NC(=O)c2ccc([N+](=O)[O-])o2)c1 | . | . | . | . | 74.8* | . | 13.8 | 3.5
O=c1c(O)cccc2cc(O)c(O)c(O)c12 | . | 1.2 | 103.5* | 92.3* | 109.1* | 81.8* | 85.4* | 103.4*
O=C(c1ccc(S(=O)(=O)Nc2ccccc2)cc1)N1CCC1 | . | . | . | . | 2.6 | . | . | .
CC1(C)Cc2c(C#N)c(N)sc(=S)c2CS1 | 2.0 | -3.1 | 40.9 | -15.8 | 70.7* | 44.9 | 70.5* | 88.3*
O=C(COC(=O)/C=C/c1ccc(Br)o1)Nc1ccc2[nH]c(=O)[nH]c2c1 | . | . | . | . | 67.9* | . | 8.0 | 63.4*
CC(=O)c1ccc(NC(=O)C(C)N2CCN(C/C=C/c3ccccc3)CC2)cc1 (configuration not stated) | . | -0.3 | 9.6 | -4.1 | -7.8 | -6.4 | . | .
CCOC(=O)CSC1=NC(=O)/C(=C/c2ccc(Br)cc2)S1 | 0.0 | -10.7 | -7.9 | 6.2 | 2.6 | -29.5 | . | .
O=C(N=Nc1c(O)[nH]c2ccccc12)c1cc(-c2cccs2)[nH]n1 | . | 0.4 | 46.2 | -47.0 | 43.2* | 49.2 | 11.7 | 31.4
CCOCCCNC(=S)Nc1ccc2nc(N3CCOCC3)cc(C)c2c1 | . | . | . | . | -5.5 | . | . | .
COc1ccc(S(=O)(=O)/N=C2/NC(=O)/C(=C/c3ccco3)S2)cc1 | -2.0 | -5.9 | 8.6 | -40.2 | 42.2* | -7.5 | 18.4 | 23.7
O=C(CC1C(=O)NCCN1C(=O)Nc1ccccc1)Nc1cc(Cl)cc(Cl)c1 (configuration not stated) | . | . | . | . | 8.2 | . | . | .
Cc1c(N2C(=O)c3ccc4c5c(ccc(c35)C2=O)CC4)c(=O)n(-c2ccccc2)n1C | 0.0 | -1.3 | 96.4* | -26.4 | 52.3* | 79.2* | 33.0* | 77.8*
COc1ccc(CCNC(=O)c2c(N)no[n+]2[O-])cc1OC | 0.0 | -10.9 | -16.5 | -9.4 | 95.8* | -0.2 | 1.6 | -0.9
O=C(O)CSc1cc(NS(=O)(=O)c2ccc(Br)cc2)c2ccccc2c1O | . | . | . | . | 41.7* | . | 35.4* | 78.8*
[O-][n+]1c2ccccc2[n+]([O-])c2cc(O)ccc21 | . | . | . | . | 46.1* | . | 44.5* | 77.3*
Cc1cc(C(=O)NN)n[nH]1 | . | -9.9 | 8.5 | -23.8 | 56.1* | -15.7 | 1.3 | 7.0

Bioassay records from PubChem.
